# Data published in ChEMBL document CHEMBL1127419, “A comparative molecular field analysis model for 6-arylpyrrolo[2,1-d] [1,5]benzothiazepines binding selectively to the mitochondrial benzodiazepine receptor” (J Med Chem, 1994).
# Experiments:
# Translocator protein [1] = target: T1, Translocator protein (Rattus norvegicus, UniProt P16257); assay: (§1) Displacement of [3H]-PK 11195 from rat peripheral (mitochondrial) benzodiazepine receptor
# Procedure, shortened: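 Male CD rat (~150 g) cerebral cortex membranes washed in 50 mM phosphate-buffered saline, pH 7.4. 10 mg wet tissue incubated 120 min at 4 °C with 1 nM [3H]PK 11195 and 8–12 drug concentrations. Nonspecific binding defined with 1 μM PK 11195. Filtration, scintillation counting. IC50 by nonlinear curve fitting; triplicate points.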
# Translocator protein [2] = target: T1, Translocator protein; assay: as §1; remark: listed apart in the source
# T1 sequence (P16257 whole entry, looked up): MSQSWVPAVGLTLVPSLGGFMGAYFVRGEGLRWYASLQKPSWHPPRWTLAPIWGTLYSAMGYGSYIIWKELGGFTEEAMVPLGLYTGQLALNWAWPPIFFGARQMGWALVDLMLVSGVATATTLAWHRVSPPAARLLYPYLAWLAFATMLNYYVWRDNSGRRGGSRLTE
Compound,IC50 (Translocator protein [1]) [nM],IC50 (Translocator protein [2]) [nM]
COc1ccc(C2=C(OC(=O)c3cc(OC)c(OC)c(OC)c3)c3cccn3-c3cc(C(F)(F)F)ccc3S2)cc1,100000,
CC(=O)OC1=C(c2ccc(Cl)cc2)Sc2ccccc2-n2cccc21,30.2,30
CN(C)C(=O)OC1=C(c2ccccc2)Sc2c(Cl)cccc2-n2cccc21,3.98,4
CN(C)C(=O)OC1=C(c2ccccc2F)Sc2ccccc2-n2cccc21,30.9,31
CC(=O)OC1=C(c2ccccc2F)Sc2ccccc2-n2cccc21,38,38
COc1ccc(C2=C(OC(=O)c3ccncc3)c3cccn3-c3ccccc3S2)cc1,100000,
COc1ccc(C2=C(OC(=O)c3cccnc3)c3cccn3-c3ccccc3S2)cc1,100000,
COc1ccc(C2=C(OC(C)=O)c3cccn3-c3cccc(Cl)c3S2)cc1,20.4,
CCCC(=O)OC1=C(c2ccccc2)Sc2ccccc2-n2cccc21,21.4,
CC(=O)OC1=C(c2ccccc2)Sc2c(Cl)cccc2-n2cccc21,7.59,
CN(C)C(=O)OC1=C(c2ccccc2)Sc2ccccc2-n2cccc21,9.12,
COc1ccc(C2=C(OC(=O)c3cc(OC)c(OC)c(OC)c3)c3cccn3-c3ccccc3S2)cc1,100000,
COc1ccc(C2=C(OC(=O)c3cc(OC)c(OC)c(OC)c3)c3cccn3-c3cc(Cl)ccc3S2)cc1,100000,
CCC(=O)OC1=C(c2ccccc2)Sc2ccccc2-n2cccc21,66.1,
CC(=O)OC1=C(c2ccccc2)Sc2cc(C)ccc2-n2cccc21,112,112
CC(=O)OC1=C(c2ccccc2)Sc2ccc(C)cc2-n2cccc21,676,675
O=C1c2cccn2-c2ccccc2S(=O)(=O)C1c1ccccc1 (stereo not given),100000,
CCC(=O)OC1=C(c2ccc(OC)cc2)Sc2ccccc2-n2cccc21,29.5,
CC(=O)OC1=C(c2ccccc2)Sc2ccccc2-n2cccc21,19.5,
COc1ccc(C2=C(OC(=O)N(C)C)c3cccn3-c3ccccc3S2)cc1,9.12,
CC(=O)OC1=C(c2ccc(F)cc2)Sc2ccccc2-n2cccc21,28.2,28
COc1ccc(C2=C(OC(C)=O)c3cccn3-c3ccccc3S2(=O)=O)cc1,631,
CCCC(=O)OC1=C(c2ccc(OC)cc2)Sc2ccccc2-n2cccc21,27.5,
COc1ccc(C2=C(OC(=O)N(C)C)c3cccn3-c3cc(C(F)(F)F)ccc3S2)cc1,295,
COc1ccc(C2=C(OC(=O)N(C)C)c3cccn3-c3cc(Cl)ccc3S2)cc1,166,
CS(=O)(=O)OC1=C(c2ccccc2)Sc2ccccc2-n2cccc21,57.5,
CCCCCC(=O)OC1=C(c2ccccc2)Sc2ccccc2-n2cccc21,23.4,
COc1ccc(C2C(=O)c3cccn3-c3ccccc3[S+]2[O-])cc1 (stereo not given),22900,
